{
  "source": "ChEMBL document CHEMBL4680176",
  "about": "“Identification of DOT1L inhibitors by structure-based virtual screening adapted from a nucleoside-focused library” (Eur J Med Chem, 2020)",
  "tested_on": "Bone marrow cell",
  "assay": "Induction of cell differentiation in mouse bone marrow cells transformed with MLL-AF9 assessed as change in morphology at 3 uM incubated for 6 days by Wright-Giemsa staining based inverted microscopy",
  "format": "functional",
  "settings": "time 6.0 day",
  "method_in_brief": "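Cells taken on day 6 of the proliferation culture (MLL-AF9 murine line, IMDM + 15% FBS + IL-3, re-dosed at each split, 0.3% DMSO). Cytospun onto slides, Wright-Giemsa stained, and imaged under bright field on an inverted microscope to assess morphology.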",
  "note": "Activity calls are given as the source filed them. The rule behind the calls is not given here.",
  "data": [
    {"smiles": "CC(C)N(CCCNC(=O)Nc1ccc(C(C)(C)C)cc1)C[C@H]1O[C@@H](n2ccc3c(N)ncnc32)[C@H](O)[C@@H]1O", "values": [
      {"measurement": "Activity", "value": "Active"}
    ]}
  ]
}
